Measured values as given in ChEMBL document CHEMBL3085642, “Synthesis and evaluation of novel 4-nitropyrrole-based 1,3,4-oxadiazole derivatives as antimicrobial and anti-tubercular agents” (Eur J Med Chem, 2013).
In brackets after ≈: the same amount, converted by molar mass.

What was measured:
Candida albicans [1] = assay: Antifungal activity against Candida albicans after 48 hrs by two fold agar dilution method; type: functional
Procedure, shortened: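 Two-fold serial dilutions in DMSO were tested against C. albicans by agar dilution. Cultures were incubated for 48 h at 35 °C and growth was monitored. MIC was taken as the lowest concentration (highest dilution) that arrested fungal growth.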

Bacillus spizizenii = assay: Antibacterial activity against Bacillus subtilis ATCC 6633 by two fold broth dilution method; type: functional
Staphylococcus aureus [2] = assay: Antibacterial activity against methicillin-resistant Staphylococcus aureus ATCC 43866 by broth dilution method; type: functional
Klebsiella pneumoniae = assay: Antibacterial activity against Klebsiella pneumoniae by two fold broth dilution method; type: functional
Staphylococcus aureus [3] = assay: Ratio of ciprofloxacin MIC to compound MIC against Staphylococcus aureus ATCC 25923; type: functional
Staphylococcus aureus [4] = assay: Antibacterial activity against Staphylococcus aureus ATCC 25923 by two fold broth dilution method; type: functional
Staphylococcus aureus [5] = assay: Ratio of ciprofloxacin MIC to compound MIC against methicillin-susceptible Staphylococcus aureus ATCC 35556; type: functional
[6] = tested on: Mycobacterium tuberculosis; assay: Antitubercular activity against Mycobacterium tuberculosis H37Rv after 7 days by resazurin microtitre assay; type: functional; settings: 168 h
Escherichia coli = assay: Antibacterial activity against Escherichia coli ATCC 25922 by two fold broth dilution method; type: functional
Candida albicans [7] = assay: Ratio of ampotericin-B MIC to compound MIC against Candida albicans; type: functional
Staphylococcus aureus [8] = assay: Antibacterial activity against methicillin-susceptible Staphylococcus aureus ATCC 35556 by broth dilution method; type: functional
Vero = assay: Cytotoxicity against african green monkey Vero cells after 72 hrs by MTT assay; type: cell-based; settings: Chlorocebus sabaeus
Procedure, shortened: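 Vero cells were exposed to compounds for 72 h. Viability was measured by cellular conversion of MTT into formazan (non-radioactive proliferation assay), and the cytotoxic concentration was reported as IC50.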

Row | Compound | MIC (Candida albicans [1]) [µg/mL] | MIC (Bacillus spizizenii) [µg/mL] | MIC (Staphylococcus aureus [2]) [µg/mL] | MIC (Klebsiella pneumoniae) [µg/mL] | Ratio (Staphylococcus aureus [3]) | MIC (Staphylococcus aureus [4]) [µg/mL] | Ratio (Staphylococcus aureus [5]) | MIC [6] [µg/mL] | MIC (Escherichia coli) [µg/mL] | Ratio (Candida albicans [7]) | MIC (Staphylococcus aureus [8]) [µg/mL] | IC50 (Vero) [µM]
1 | C[C@@H]1[C@H](O)[C@@H](C)/C=C/C=C/C=C/C=C/C=C/C=C/C=C/[C@H](O[C@@H]2O[C@H](C)[C@@H](O)[C@H](N)[C@@H]2O)C[C@@H]2O[C@](O)(C[C@@H](O)C[C@@H](O)[C@H](O)CC[C@@H](O)C[C@@H](O)CC(=O)O[C@H]1C)C[C@H](O)[C@H]2C(=O)O [AMPHOTERICIN B] | 3.12 (≈ 3.38 µM) |  |  |  |  |  |  |  |  |  |  | 
2 | COc1cccc(-c2nnc(-c3cc([N+](=O)[O-])cn3C)o2)c1 | 1.56 (≈ 5.2 µM) | 1.56 (≈ 5.2 µM) | 1.56 (≈ 5.2 µM) | 12.5 (≈ 41.6 µM) | 2 | 0.78 (≈ 2.6 µM) | 2 | 37.4 (≈ 125 µM) | 3.12 (≈ 10.4 µM) | 2 | 0.39 (≈ 1.3 µM) | 299
3 | COc1cccc(-c2nnc(-c3cc([N+](=O)[O-])c[nH]3)o2)c1 | 3.12 (≈ 10.9 µM) | 3.12 (≈ 10.9 µM) | 3.12 (≈ 10.9 µM) | 25 (≈ 87.3 µM) |  | 1.56 (≈ 5.45 µM) |  | 13.5 (≈ 47.2 µM) | 3.12 (≈ 10.9 µM) |  | 1.56 (≈ 5.45 µM) | 429
4 | O=[N+]([O-])c1c[nH]c(-c2nnc(-c3ccns3)o2)c1 | 3.12 (≈ 11.9 µM) | 3.12 (≈ 11.9 µM) | 3.12 (≈ 11.9 µM) | 25 (≈ 95 µM) |  | 1.56 (≈ 5.93 µM) |  | 62.7 (≈ 238 µM) | 6.25 (≈ 23.7 µM) |  | 1.56 (≈ 5.93 µM) | 532
5 | O=[N+]([O-])c1c[nH]c(-c2nnc(-c3ccccc3Br)o2)c1 | 3.12 (≈ 9.33 µM) | 1.56 (≈ 4.66 µM) | 3.12 (≈ 9.33 µM) | 25 (≈ 74.6 µM) |  | 1.56 (≈ 4.66 µM) |  | 0.81 (≈ 2.42 µM) | 1.56 (≈ 4.66 µM) |  | 1.56 (≈ 4.66 µM) | 190
6 | Cn1cc([N+](=O)[O-])cc1-c1nnc(Cc2ccc(F)c3ccccc23)o1 | 1.56 (≈ 4.43 µM) | 1.56 (≈ 4.43 µM) | 1.56 (≈ 4.43 µM) | 12.5 (≈ 35.5 µM) | 2 | 0.78 (≈ 2.21 µM) | 2 |  | 6.25 (≈ 17.7 µM) | 2 | 0.39 (≈ 1.11 µM) | 119
7 | O=[N+]([O-])c1c[nH]c(-c2nnc(-c3ccccc3)o2)c1 | 12.5 (≈ 48.8 µM) | 3.12 (≈ 12.2 µM) | 3.12 (≈ 12.2 µM) | 25 (≈ 97.6 µM) |  | 3.12 (≈ 12.2 µM) |  | 56.3 (≈ 220 µM) | 6.25 (≈ 24.4 µM) |  | 1.56 (≈ 6.09 µM) | 423
8 | O=[N+]([O-])c1c[nH]c(-c2nnc(-c3cc4cc(Cl)ccc4[nH]3)o2)c1 | 3.12 (≈ 9.48 µM) | 3.12 (≈ 9.48 µM) | 3.12 (≈ 9.48 µM) | 25 (≈ 75.8 µM) |  | 1.56 (≈ 4.73 µM) |  | 3.4 (≈ 10.3 µM) | 1.56 (≈ 4.73 µM) |  | 1.56 (≈ 4.73 µM) | 329
9 | Cc1ccc(-c2nnc(-c3cc([N+](=O)[O-])cn3C)o2)s1 | 1.56 (≈ 5.37 µM) | 1.56 (≈ 5.37 µM) | 1.56 (≈ 5.37 µM) | 12.5 (≈ 43.1 µM) | 2 | 0.78 (≈ 2.69 µM) |  |  | 6.25 (≈ 21.5 µM) | 2 | 1.56 (≈ 5.37 µM) | 98.3
10 | Cn1cc([N+](=O)[O-])cc1-c1nnc(-c2cc3ccccc3[nH]2)o1 | 1.56 (≈ 5.04 µM) | 1.56 (≈ 5.04 µM) | 1.56 (≈ 5.04 µM) | 12.5 (≈ 40.4 µM) | 2 | 0.78 (≈ 2.52 µM) | 2 |  | 6.25 (≈ 20.2 µM) | 2 | 0.39 (≈ 1.26 µM) | 109
11 | COc1cccc(OC)c1-c1nnc(-c2cc([N+](=O)[O-])c[nH]2)o1 | 3.12 (≈ 9.88 µM) | 3.12 (≈ 9.88 µM) | 3.12 (≈ 9.88 µM) | 25 (≈ 79 µM) |  | 1.56 (≈ 4.93 µM) |  | 5.4 (≈ 17.1 µM) | 3.12 (≈ 9.88 µM) |  | 1.56 (≈ 4.93 µM) | 170
12 | Cn1cc([N+](=O)[O-])cc1-c1nnc(-c2cccc([N+](=O)[O-])c2O)o1 | 1.56 (≈ 4.71 µM) | 1.56 (≈ 4.71 µM) | 1.56 (≈ 4.71 µM) | 12.5 (≈ 37.7 µM) | 2 | 0.78 (≈ 2.35 µM) | 2 |  | 3.12 (≈ 9.43 µM) | 2 | 0.39 (≈ 1.18 µM) | 269
13 | O=C(O)c1cn(C2CC2)c2cc(N3CCNCC3)c(F)cc2c1=O [CIPROFLOXACIN] |  | 1.56 (≈ 4.71 µM) | 3.12 (≈ 9.43 µM) | 1.56 (≈ 4.71 µM) |  | 1.56 (≈ 4.71 µM) |  |  |  |  | 1.56 (≈ 4.71 µM) | 
14 | COc1ccc(-c2nnc(-c3cc([N+](=O)[O-])cn3C)o2)cc1 | 1.56 (≈ 5.2 µM) | 1.56 (≈ 5.2 µM) | 1.56 (≈ 5.2 µM) | 12.5 (≈ 41.6 µM) | 2 | 0.78 (≈ 2.6 µM) | 2 |  | 6.25 (≈ 20.8 µM) | 2 | 0.39 (≈ 1.3 µM) | 281
15 | O=[N+]([O-])c1c[nH]c(-c2nnc(C3(c4ccccc4)CC3)o2)c1 | 25 (≈ 84.4 µM) | 3.12 (≈ 10.5 µM) | 3.12 (≈ 10.5 µM) | 25 (≈ 84.4 µM) | 2 | 0.78 (≈ 2.63 µM) |  | 56.8 (≈ 192 µM) | 1.56 (≈ 5.27 µM) |  | 1.56 (≈ 5.27 µM) | 380
